The values below come from ChEMBL document CHEMBL3763111, “Identification of a diverse indole-2-carboxamides as a potent antileishmanial chemotypes” (Eur J Med Chem, 2016).

What is called MRT is the average time that molecules of a dose stay in the body. As a reminder, the CL/F is the apparent clearance, not corrected for the fraction that reaches the circulation. What is called IC50 is the point on the concentration scale where inhibition reaches its midpoint. One may read the inhibition in vivo as how much of the control response was suppressed. Usually Tmax stands for the time from dosing to the highest level. Usually CC50 stands for the concentration at which the toxic effect on the cells reaches its halfway point. The term clearance denotes the rate of elimination divided by the concentration. As a reminder, the AUC(0-t) is exposure summed from dosing to a finite time, without extrapolation to infinity. As usually defined, the Cmax is the maximum level reached in the sampled fluid or tissue. As a reminder, the bioavailability is the share of a dose that reaches the circulation, judged against a reference dose that is usually intravenous.

Data set [1] is described as follows: Mean residence time in Sprague-Dawley rat at 5 mg/kg, iv by RP-HPLC analysis. Format: ADME, organism-based. The settings on record: in vivo. The gist of the method:
(§1)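 Male Sprague-Dawley rats (250 ± 25 g), conscious, given a single 5 mg/kg dose into the femoral vein. The dose was a 10 mg/ml solution in DMSO/ethanol/tween 80/propylene glycol (10:20:2:48) with normal saline. Blood taken 0.083–48 h; serum read by isocratic RP-HPLC (C18, ammonium acetate 0.01M:acetonitrile 35:65), LLOQ 25 ng/ml. n=3; noncompartmental analysis.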

A short description of data set [2]: Clearance in Sprague-Dawley rat at 50 mg/kg administered as single dose via oral gavage after 0.5 to 48 hrs by RP-HPLC analysis. The data set is classed as ADME, organism-based. The settings on record: in vivo. The gist of the method: (§2)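 Single 50 mg/kg oral gavage dose to conscious male Sprague-Dawley rats (250 ± 25 g) after a 12–16 h overnight fast. Blood drawn at 0.5–48 h; serum separated and held at -80°C. Quantified by isocratic RP-HPLC (C18; 0.01M ammonium acetate/acetonitrile 35:65), LLOQ 25 ng/ml. Three rats; parameters derived noncompartmentally from mean serum concentrations.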

For data set [3], the system named is Leishmania donovani. The experiment in a line: Antileishmanial activity against Leishmania donovani MHOM/IN/80/Dd8 amastigotes infected in mouse J774A.1 cells incubated for 72 hrs by luminometric analysis. The data set is classed as functional, organism-based. The settings on record: MHOM/IN/80/Dd8, J774.A1, 72 h. The gist of the method: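 Macrophages seeded at 4 x 10^4/mL in RPMI-1640 with 10% FCS for 24 h, then infected with stationary-phase promastigotes (4 x 10^5/mL) for 24 h. Free parasites washed off. Compounds added as 7-point two-fold dilutions from 40 µM; 72 h at 37°C. Read-out was Steady Glo luminescence. IC50 from four-parameter Hill fit; two independent assays in duplicate.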

Data set [4] concerns Leishmania donovani. The experiment in a line: Antileishmanial activity against promastigote stage of Leishmania donovani MHOM/IN/80/Dd8 assessed as apoptotic cells at IC50 after 48 hrs by annexin V-FITC/propidium iodide double staining-based flow cytometric analysis. The data set is classed as functional. A general note: In flow cytometry, cells or beads pass a laser one at a time.

For data set [5], the system named is Leishmania donovani. Nature of the data set: Antileishmanial activity against amastigote stage of Leishmania donovani MHOM/IN/80/Dd8 infected in golden hamster at 50 mg/kg/day, ip administered for 5 days measured on day 7 of last dose by Geimsa staining method. The data set is classed as functional. The settings on record: MHOM/IN/80/Dd8, ip. The gist of the method:
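Inbred golden hamsters (40–45 g) infected intracardially with 1x10^7 amastigotes; only animals with +1 infection at 15-day spleen biopsy used. Five to six per group. Aqueous compound given ip at 50 mg/kg/day for 5 days, starting 2 days after biopsy. Splenic biopsy on day 7 after last dose, Giemsa-stained. Percent inhibition by formula relative to initial and untreated-control counts; pooled from at least two experiments.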

The next data set has as its system Rattus norvegicus. The experiment in a line: Volume of distribution at steady state in Sprague-Dawley rat at 50 mg/kg administered as single dose via oral gavage after 0.5 to 48 hrs by RP-HPLC analysis. The data set is classed as ADME, organism-based. The settings on record: in vivo. The gist of the method: as §2
The test system of data set [6] is Leishmania donovani. The experiment in a line: Antileishmanial activity against promastigote stage of Leishmania donovani MHOM/IN/80/Dd8 assessed as apoptotic cells at IC50 after 72 hrs by annexin V-FITC/propidium iodide double staining-based flow cytometric analysis. Format: functional.
The nature of data set [7]: Volume of distribution at steady state in Sprague-Dawley rat at 5 mg/kg, iv after 0.083 to 48 hrs by RP-HPLC analysis. The settings on record: in vivo, read-out: Vdss. The data set is classed as ADME, organism-based. The gist of the method:
as §1

Data set [8] can be described thus: Tmax in Sprague-Dawley rat at 50 mg/kg administered as single dose via oral gavage by RP-HPLC analysis. Format: ADME, organism-based. The settings on record: in vivo. The gist of the method:
as §2

Data set [9] can be described thus: Cytotoxicity against African green monkey Vero cells after 72 hrs by MTT assay. The data set is classed as cell-based. The settings on record: chlorocebus sabaeus. The gist of the method: (§3)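 Vero or J-774A.1 cells (1 x 10^5 cells/mL) exposed to 7 concentrations starting from 400 µM for 72 h. MTT (5 mg/mL stock) then added for 2 h at 37°C. Formazan dissolved in DMSO; absorbance read at 544 nm. CC50 estimated per Huber & Koella; mean ± SD of two independent assays in duplicate.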

A short description of data set [10]: Mean residence time in Sprague-Dawley rat at 50 mg/kg administered as single dose via oral gavage by RP-HPLC analysis. The data set is classed as ADME, organism-based. The settings on record: in vivo. The gist of the method:
as §2

Data set [11] in a line: Clearance in Sprague-Dawley rat at 5 mg/kg, iv after 0.083 to 48 hrs by RP-HPLC analysis. The data set is classed as ADME, organism-based. The settings on record: in vivo. The gist of the method:
as §1

Data set [12] can be described thus: AUC(last) in Sprague-Dawley rat at 50 mg/kg administered as single dose via oral gavage after 0.5 to 48 hrs by RP-HPLC analysis. The data set is classed as ADME, organism-based. Also noted: dose 50 mg/kg, time 0 - last, route oral. The settings on record: in vivo. The gist of the method:
as §2

A further data set concerns Syrian golden hamster. The experiment in a line: Toxicity in golden hamster infected with amastigote stage of Leishmania donovani MHOM/IN/80/Dd8 assessed as abnormality in behaviour at 50 mg/kg/day, ip administered for 5 days. Format: organism-based, Mesocricetus auratus. The settings on record: in vivo, 120 h.
Data set [13] concerns Leishmania donovani. The experiment in a line: Antileishmanial activity against promastigote stage of Leishmania donovani MHOM/IN/80/Dd8 assessed as apoptotic cells at IC50 after 24 hrs by annexin V-FITC/propidium iodide double staining-based flow cytometric analysis. Format: functional.
Data set [14] in a line: AUC(last) in Sprague-Dawley rat at 5 mg/kg, iv after 0.083 to 48 hrs by RP-HPLC analysis. The arrangement: dose 5 mg/kg, route intravenous, time 0 - last. The settings on record: in vivo. The data set is classed as ADME, organism-based. The gist of the method:
as §1

The nature of data set [15]: Selectivity index, ratio of CC50 for African green monkey Vero cells to IC50 for Leishmania donovani MHOM/IN/80/Dd8 amastigotes infected in mouse J774A.1 cells. Format: functional. The gist of the method: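 Ratio of Vero-cell MTT CC50 to IC50 against intracellular amastigotes, both measured in this work.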
In data set [16] the test system is Leishmania donovani. The experiment in a line: Antileishmanial activity against promastigote stage of Leishmania donovani MHOM/IN/80/Dd8 assessed as apoptotic cells at IC50 after 12 hrs by annexin V-FITC/propidium iodide double staining-based flow cytometric analysis. The data set is classed as functional.
The subject of data set [17] is Leishmania donovani. Nature of the data set: Potency index, ratio of IC50 for miltefosine to IC50 for test compound against Leishmania donovani MHOM/IN/80/Dd8 amastigotes infected in mouse J774A.1 cells. Format: functional.
Data set [18] in a line: Cytotoxicity against mouse J774A.1 cells after 72 hrs by MTT assay. The data set is classed as cell-based, J774.A1. The gist of the method: as §3
The nature of data set [19]: Cmax in Sprague-Dawley rat at 5 mg/kg, iv after 0.083 to 48 hrs by RP-HPLC analysis. The data set is classed as ADME, organism-based. Also noted: dose 5 mg/kg, route intravenous. The settings on record: in vivo. The gist of the method: as §1
Data set [20] is described as follows: Cmax in Sprague-Dawley rat at 50 mg/kg administered as single dose via oral gavage after 0.5 to 48 hrs by RP-HPLC analysis. Format: ADME, organism-based. Also noted: dose 50 mg/kg, route oral. The settings on record: in vivo. The gist of the method:
as §2

A short description of data set [21]: Oral availability in Sprague-Dawley rat at 50 mg/kg via gavage after 0.5 to 48 hrs by RP-HPLC analysis. The settings on record: in vivo. The data set is classed as ADME, organism-based. The gist of the method:
as §2

Data set [22] can be described thus: Tmax in Sprague-Dawley rat at 5 mg/kg, iv by RP-HPLC analysis. The data set is classed as ADME, organism-based. The settings on record: in vivo. The gist of the method: as §1

Regarding `COc1ccc(CNC(=O)CN(C(=O)c2cc3ccccc3[nH]2)C(C(=O)NC(C)(C)C)c2ccc(Cl)cc2)cc1` (centres undefined), the MRT worked out at 7.4 h in data set [1] and 8.5 h in [10]. In data set [2], this compound showed a CL/F of 25 mL/min/kg. Further, the IC50 with Leishmania donovani [3] worked out at 1.2 µM. Also, the Activity in the data set with Leishmania donovani [4] is on record as 73.3%; in the data set with Leishmania donovani [6], 79.07%; with Syrian golden hamster it was “Non-toxic”; in the data set on Leishmania donovani [13], 56.17%; in the data set with Leishmania donovani [16] it was 49.1%. The compound further returned an inhibition in vivo at 50 mg/kg/day in the data set on Leishmania donovani [5] of 70%. In addition, the Vdss in the data set on Rattus norvegicus was determined as 12.8 L/kg. Also, the Vd in data set [7] is 4.4 L/kg. Moreover, the Tmax came to 1 h in [8] and 4.98 min in data set [22]. Further, the CC50 at 72 h amounted to 146 µM in data set [9] and 140 µM in data set [18]. In addition, in [11], the clearance was 10 mL/min/kg. Besides, the AUC(0-t) in data set [12] was 27200 ng·h/mL; in [14], 7790 ng·h/mL. The “Ratio CC50/IC50” value in data set [15] worked out at 121. For the same compound, the “Ratio IC50” value in the data set with Leishmania donovani [17] is 7. Further, the Cmax in [19] came to 1390 ng/mL; in [20], 1590 ng/mL. Further, the bioavailability in data set [21] was determined as 34.9%.
